We go through 3 compounds from ChEMBL document CHEMBL2040803, “Synthesis and anticonvulsant activity of ethyl 1-(2-arylhydrazinecarboxamido)-2,2-dimethylcyclopropanecarboxylate derivatives” (Eur J Med Chem, 2012).

The structures appear in SMILES notation. The source made the active and inactive calls.

Usually TD50 stands for the 50% point of the dose-response relation for the toxic effect studied. The ED50 is the dose at which the effect has come halfway, by size or by number of responders.

Data set [1] in a line: Neurotoxicity in ip dosed Kunming mouse measured 30 mins post compound administration by rotorod test. Format: toxicity, organism-based. Particulars: in vivo. (In general: Falling from the rotarod earlier than controls is read as motor impairment.)
Data set [2] has as its system Mus musculus. Description: Anticonvulsant activity in Kunming mouse assessed as protection against maximal electroshock-induced seizures at 30 mg/kg, ip measured after 0.5 hr. The arrangement: dose 30 mg/kg. The format is functional, organism-based. In a few lines: (§1)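 Male Kunming mice (20 ± 2.0 g) were dosed ip at 30, 100 and 300 mg/kg as a suspension in 0.5% methylcellulose, one to four mice per dose. A 60-Hz, 50-mA current was applied through corneal electrodes for 0.25 s at 0.5 h and 4.0 h after dosing. Absence of hindlimb tonic extension counted as protection. The value is the minimal dose protecting half or more of the mice.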
For orientation: The maximal electroshock test induces tonic seizures with an electrical stimulus.

Data set [3] deals with Mus musculus. Description: Anticonvulsant activity in Kunming mouse assessed as protection against subcutaneous pentylenetetrazol-induced clonic seizures at 100 mg/kg, ip measured after 4 hrs. Format: functional, organism-based. The arrangement: dose 100 mg/kg. In a few lines: (§2)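 Male Kunming mice (20 ± 2.0 g) received ip doses of 30, 100 or 300 mg/kg as a suspension in 0.5% methylcellulose, one to four mice per dose. Pentylenetetrazole in 0.9% saline was injected subcutaneously. Protection meant failure to show even a threshold seizure (a single clonic spasm lasting at least 5 s), read at 0.5 h and 4.0 h. Activity was scored as the minimal dose protecting half or more of the mice.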

Data set [4] deals with Mus musculus. Description: Protective index, ratio of TD50 for neurotoxicity in Kunming mouse to ED50 for protection against subcutaneous pentylenetetrazol-induced clonic seizures in Kunming mouse. The format is functional.
The subject of data set [5] is Mus musculus. The data set is described as follows: Anticonvulsant activity in ip dosed Kunming mouse assessed as protection against maximal electroshock-induced seizures. The format is functional.
In data set [6] the test system is Mus musculus. Description: Anticonvulsant activity in Kunming mouse assessed as protection against subcutaneous pentylenetetrazol-induced clonic seizures at 300 mg/kg, ip measured after 0.5 hrs. The arrangement: dose 300 mg/kg. The format is functional, organism-based. In a few lines:
as §2

The test system of data set [7] is Mus musculus. Description: Anticonvulsant activity in ip dosed Kunming mouse assessed as protection against subcutaneous pentylenetetrazol-induced clonic seizures. The format is functional.
For data set [8], the system named is Mus musculus. Description: Neurotoxicity in Kunming mouse at 300 mg/kg, ip after 0.5 hr by rotorod test. Format: toxicity, organism-based. The arrangement: dose 300 mg/kg, route intraperitoneal. As to conditions: in vivo. The method in brief: (§3)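 Trained male Kunming mice were given ip doses of 30, 100 or 300 mg/kg, one to four per dose. They were placed on a 1 in. knurled rod rotating at 6 rpm, and examined at 0.5 h and 4.0 h. Neurotoxicity was inability to keep balance for at least 1 min in each of four trials. The value is the minimal dose giving toxicity in half or more of the mice.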

Data set [9] is filed under the species Mus musculus. The data set is described as follows: Protective index, ratio of TD50 for neurotoxicity in Kunming mouse to ED50 for protection against MES-induced seizures in Kunming mouse. The format is functional.
For data set [10], the system named is Mus musculus. Description: Neurotoxicity in Kunming mouse at 300 mg/kg, ip after 4 hrs by rotorod test. The format is toxicity, organism-based. Set-up: dose 300 mg/kg, route intraperitoneal. As to conditions: in vivo. In a few lines:
as §3

In data set [11] the test system is Mus musculus. Description: Anticonvulsant activity in Kunming mouse assessed as protection against maximal electroshock-induced seizures at 30 mg/kg, ip measured after 4 hrs. The arrangement: dose 30 mg/kg. Format: functional, organism-based. The method in brief: as §1
The subject of data set [12] is Mus musculus. Description: Neurotoxicity in Kunming mouse at 100 mg/kg, ip after 0.5 hr by rotorod test. Format: toxicity, organism-based. The arrangement: dose 100 mg/kg, route intraperitoneal. As to conditions: in vivo. The method in brief: as §3
In data set [13] the test system is Mus musculus. Description: Anticonvulsant activity in Kunming mouse assessed as protection against subcutaneous pentylenetetrazol-induced clonic seizures at 300 mg/kg, ip measured after 4 hrs. The format is functional, organism-based. The arrangement: dose 300 mg/kg. In a few lines: as §2
Data set [14] has as its system Mus musculus. The data set is described as follows: Neurotoxicity in Kunming mouse at 100 mg/kg, ip after 4 hrs by rotorod test. Format: toxicity, organism-based. The arrangement: dose 100 mg/kg, route intraperitoneal. Particulars: in vivo. In a few lines:
as §3

In data set [15] the test system is Mus musculus. The data set is described as follows: Anticonvulsant activity in Kunming mouse assessed as protection against maximal electroshock-induced seizures at 100 mg/kg, ip measured after 4 hrs. The format is functional, organism-based. The arrangement: dose 100 mg/kg. The method in brief: as §1
In data set [16] the test system is Mus musculus. Description: Anticonvulsant activity in Kunming mouse assessed as protection against subcutaneous pentylenetetrazol-induced clonic seizures at 100 mg/kg, ip measured after 0.5 hrs. The arrangement: dose 100 mg/kg. The format is functional, organism-based. The method in brief: as §2

As for `CCOC(=O)C1(NC(=O)NNC(=O)c2ccc(C(F)(F)F)cc2)CC1(C)C` (centres undefined), the TD50 at 0.5 h in data set [1] worked out at 332 mg/kg. In addition, the result in the data set on Mus musculus [2], in the data set on Mus musculus [3], in the data set on Mus musculus [6] and in the data set with Mus musculus [11] was Active. Moreover, the “Ratio TD50/ED50” value in the data set on Mus musculus [4] was 5.9; in the data set filed under Mus musculus [9], 33.9. Further, the results for the 50% effective dose (ED50) in the data set with Mus musculus [5] and in the data set on Mus musculus [7] were 9.8 mg/kg and 58.4 mg/kg, respectively. In addition, the Activity entry in the data set on Mus musculus [8] and in the data set with Mus musculus [10] was “Non-toxic” in each case.

For `O=C1NC(=O)C(c2ccccc2)(c2ccccc2)N1` [PHENYTOIN], the Activity entry in the data set with Mus musculus [12] and in the data set on Mus musculus [14] was “Toxic” in each case. Besides, the outcome with Mus musculus [2] and in the data set with Mus musculus [11] was Active. In addition, the result in the data set with Mus musculus [13] and with Mus musculus [6] was inactive. Besides, in the data set with Mus musculus [7], the ED50 was above 300 mg/kg.

In [1], `CCOC(=O)C1(NC(=O)NN2C(=O)c3ccccc3C2=O)CC1(C)C` (centres undefined) had a TD50 at 0.5 h of 352 mg/kg. The result in the data set on Mus musculus [2], in the data set on Mus musculus [13], with Mus musculus [15] and in the data set on Mus musculus [16] was Active. The “Ratio TD50/ED50” value in the data set with Mus musculus [4] worked out at 1.7; in the data set filed under Mus musculus [9] it was 14.9. Besides, the 50% effective dose (ED50) with Mus musculus [5] came to 23.6 mg/kg; in the data set with Mus musculus [7] it was 213 mg/kg. The Activity result with Mus musculus [8] and in the data set on Mus musculus [10] was “Non-toxic” each time.
